Test results from ChEMBL document CHEMBL1155221, “Identification of novel indanylsulfonamide guanylhydrazones as potent 5-HT6 serotonin receptor antagonists” (J Med Chem, 2009).

Key:
[1] = target: T1, 5-hydroxytryptamine receptor 6 (Homo sapiens, UniProt P50406); test: Displacement of [3H]LSD from human recombinant 5HT6 receptor expressed in HEK293 cells after 60 mins by liquid scintillation counting; type: cell-based
Method in brief: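 Competition binding on membranes from HEK-293 cells expressing recombinant human 5-HT6 receptor, with [3H]-LSD as radioligand. […] Values are mean ± SEM of three experiments.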

[2] = target: T1, 5-hydroxytryptamine receptor 6; test: Inhibition of [3H]LSD binding to human recombinant 5HT6 receptor expressed in HEK293 cells at 100 nM after 60 mins by liquid scintillation counting; type: cell-based
Method in brief: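 Single-point competition at 100 nM test compound against [3H]-LSD on membranes from HEK-293 cells expressing recombinant human 5-HT6 receptor. Percent inhibition of radioligand binding reported.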

[3] = target: T1, 5-hydroxytryptamine receptor 6; test: Antagonist activity at human 5HT6 receptor expressed in HEK293F cells assessed as inhibition of 5-HT-stimulated cAMP production at […] after 30 mins by HTRF assay relative to (+/-)-6-chloro-N-(3-(1-methylpyrrolidin-3-yl)-1H-inden-5-yl)imidazo[2,1-b]thiazole-5-sulfonamide; type: functional, cell-based
[4] = target: T1, 5-hydroxytryptamine receptor 6; test: Antagonist activity at human 5HT6 receptor expressed in HEK293F cells assessed as inhibition of 5-HT-stimulated cAMP production after 30 mins by HTRF assay; type: functional, cell-based
Method in brief: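 HEK-293F cells stably expressing human 5-HT6 receptor. Compounds were tested against 5-HT-stimulated cAMP production, with cAMP read by homogeneous time-resolved fluorescence (HTRF). Antagonism expressed as Imax and IC50. Data are mean ± SEM of three experiments.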

[5] = target: T2, Adrenergic receptor alpha-2 (Homo sapiens, UniProt P08913+P18825+P18089); test: Inhibition of human alpha 2 adrenoceptor
T2 sequence (P08913 whole entry): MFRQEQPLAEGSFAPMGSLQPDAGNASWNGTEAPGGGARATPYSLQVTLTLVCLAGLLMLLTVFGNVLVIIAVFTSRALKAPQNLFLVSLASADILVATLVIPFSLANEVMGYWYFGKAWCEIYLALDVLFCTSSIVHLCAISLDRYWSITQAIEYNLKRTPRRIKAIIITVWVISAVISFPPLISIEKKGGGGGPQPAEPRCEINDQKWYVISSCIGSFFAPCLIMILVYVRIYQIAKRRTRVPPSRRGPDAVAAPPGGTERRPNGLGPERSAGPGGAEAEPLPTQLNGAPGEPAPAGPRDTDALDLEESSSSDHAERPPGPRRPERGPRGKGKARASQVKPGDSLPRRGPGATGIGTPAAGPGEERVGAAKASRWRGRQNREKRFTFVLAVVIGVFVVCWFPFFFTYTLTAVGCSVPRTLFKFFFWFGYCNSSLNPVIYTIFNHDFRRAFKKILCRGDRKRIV
T2 sequence (P18825 whole entry): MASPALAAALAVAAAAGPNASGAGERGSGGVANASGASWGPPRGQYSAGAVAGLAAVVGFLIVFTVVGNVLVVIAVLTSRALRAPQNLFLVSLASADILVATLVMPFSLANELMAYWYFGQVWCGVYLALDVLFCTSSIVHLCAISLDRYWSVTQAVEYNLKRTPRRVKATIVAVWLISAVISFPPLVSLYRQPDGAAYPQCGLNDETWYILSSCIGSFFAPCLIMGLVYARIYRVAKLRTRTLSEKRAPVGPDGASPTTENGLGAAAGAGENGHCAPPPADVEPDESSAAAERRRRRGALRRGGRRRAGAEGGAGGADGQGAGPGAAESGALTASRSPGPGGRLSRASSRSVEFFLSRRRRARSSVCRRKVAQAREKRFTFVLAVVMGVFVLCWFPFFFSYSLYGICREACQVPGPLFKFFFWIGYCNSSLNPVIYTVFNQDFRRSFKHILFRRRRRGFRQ
T2 sequence (P18089 whole entry): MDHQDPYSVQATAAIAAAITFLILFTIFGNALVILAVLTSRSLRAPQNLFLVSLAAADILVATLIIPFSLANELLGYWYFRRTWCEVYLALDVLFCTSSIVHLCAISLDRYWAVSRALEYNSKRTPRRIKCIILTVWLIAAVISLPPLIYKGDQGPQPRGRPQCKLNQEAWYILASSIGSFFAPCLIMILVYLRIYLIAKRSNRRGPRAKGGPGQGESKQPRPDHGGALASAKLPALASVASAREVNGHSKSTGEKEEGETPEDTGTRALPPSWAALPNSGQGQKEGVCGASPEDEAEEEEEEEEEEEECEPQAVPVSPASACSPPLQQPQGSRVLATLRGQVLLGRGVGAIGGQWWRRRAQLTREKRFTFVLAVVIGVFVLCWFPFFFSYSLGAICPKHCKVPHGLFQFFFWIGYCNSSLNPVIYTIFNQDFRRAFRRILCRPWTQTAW

[6] = target: T3, 5-hydroxytryptamine receptor 1A (Homo sapiens, UniProt P08908); test: Inhibition of human 5HT1A receptor
T3 sequence (P08908 whole entry): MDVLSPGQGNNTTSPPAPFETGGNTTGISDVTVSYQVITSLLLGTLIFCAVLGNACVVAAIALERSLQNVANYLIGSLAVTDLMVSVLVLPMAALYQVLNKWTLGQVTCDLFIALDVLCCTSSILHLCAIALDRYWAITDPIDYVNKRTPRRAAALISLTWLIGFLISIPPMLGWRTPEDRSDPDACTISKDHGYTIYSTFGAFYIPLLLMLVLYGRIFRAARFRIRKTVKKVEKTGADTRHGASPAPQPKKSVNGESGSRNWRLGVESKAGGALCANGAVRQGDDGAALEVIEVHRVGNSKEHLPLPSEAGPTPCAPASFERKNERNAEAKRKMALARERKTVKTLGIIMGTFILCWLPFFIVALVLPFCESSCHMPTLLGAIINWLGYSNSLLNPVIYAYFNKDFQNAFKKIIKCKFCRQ

[7] = target: T4, Adrenergic receptor alpha-1 (Rattus norvegicus, UniProt P15823+P23944+P43140); test: Inhibition of rat alpha 1 adrenoceptor
T4 sequence (P15823 whole entry): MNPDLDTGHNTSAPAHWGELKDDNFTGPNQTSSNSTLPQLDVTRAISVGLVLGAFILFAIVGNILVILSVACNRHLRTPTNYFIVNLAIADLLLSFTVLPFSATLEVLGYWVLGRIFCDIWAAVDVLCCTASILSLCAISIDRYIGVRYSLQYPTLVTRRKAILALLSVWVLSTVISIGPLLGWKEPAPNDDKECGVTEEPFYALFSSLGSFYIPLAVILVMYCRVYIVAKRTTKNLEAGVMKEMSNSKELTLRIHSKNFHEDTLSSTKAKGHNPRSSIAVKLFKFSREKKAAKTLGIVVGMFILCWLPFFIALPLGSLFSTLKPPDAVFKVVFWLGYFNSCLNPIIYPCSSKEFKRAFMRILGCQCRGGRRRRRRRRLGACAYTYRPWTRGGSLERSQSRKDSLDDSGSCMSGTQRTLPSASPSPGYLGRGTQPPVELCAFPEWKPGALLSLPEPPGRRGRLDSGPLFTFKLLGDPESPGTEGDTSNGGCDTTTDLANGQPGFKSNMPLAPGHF
T4 sequence (P23944 whole entry): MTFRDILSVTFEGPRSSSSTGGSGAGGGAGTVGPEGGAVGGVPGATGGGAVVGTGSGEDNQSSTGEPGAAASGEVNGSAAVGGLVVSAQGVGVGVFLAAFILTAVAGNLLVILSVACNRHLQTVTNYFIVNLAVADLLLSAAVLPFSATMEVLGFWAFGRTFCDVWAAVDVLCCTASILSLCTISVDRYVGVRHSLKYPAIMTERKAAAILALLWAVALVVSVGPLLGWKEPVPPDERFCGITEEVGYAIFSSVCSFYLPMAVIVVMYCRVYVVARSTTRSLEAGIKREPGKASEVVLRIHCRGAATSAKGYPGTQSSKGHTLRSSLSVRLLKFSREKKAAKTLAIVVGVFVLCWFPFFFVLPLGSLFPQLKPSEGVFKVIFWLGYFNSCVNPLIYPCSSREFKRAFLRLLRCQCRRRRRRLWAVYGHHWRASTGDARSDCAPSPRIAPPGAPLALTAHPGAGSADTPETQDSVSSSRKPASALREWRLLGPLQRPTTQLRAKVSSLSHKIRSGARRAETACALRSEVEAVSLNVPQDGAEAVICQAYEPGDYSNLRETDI
T4 sequence (P43140 whole entry): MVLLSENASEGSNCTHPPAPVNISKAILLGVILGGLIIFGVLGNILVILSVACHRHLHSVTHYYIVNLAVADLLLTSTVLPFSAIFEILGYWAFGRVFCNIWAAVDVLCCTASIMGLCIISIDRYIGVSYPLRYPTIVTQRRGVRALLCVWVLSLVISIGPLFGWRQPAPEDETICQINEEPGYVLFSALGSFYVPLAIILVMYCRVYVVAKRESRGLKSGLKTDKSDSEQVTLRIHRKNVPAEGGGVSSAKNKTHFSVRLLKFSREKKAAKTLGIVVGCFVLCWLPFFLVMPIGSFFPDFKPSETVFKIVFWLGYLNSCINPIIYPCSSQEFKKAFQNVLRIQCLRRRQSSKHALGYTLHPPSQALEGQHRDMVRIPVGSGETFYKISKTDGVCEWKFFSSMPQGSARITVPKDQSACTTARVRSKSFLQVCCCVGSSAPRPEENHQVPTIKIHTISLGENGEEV

[8] = target: T5, 5-hydroxytryptamine receptor 2C (Homo sapiens, UniProt P28335); test: Inhibition of human 5HT2C receptor
T5 sequence (P28335 whole entry): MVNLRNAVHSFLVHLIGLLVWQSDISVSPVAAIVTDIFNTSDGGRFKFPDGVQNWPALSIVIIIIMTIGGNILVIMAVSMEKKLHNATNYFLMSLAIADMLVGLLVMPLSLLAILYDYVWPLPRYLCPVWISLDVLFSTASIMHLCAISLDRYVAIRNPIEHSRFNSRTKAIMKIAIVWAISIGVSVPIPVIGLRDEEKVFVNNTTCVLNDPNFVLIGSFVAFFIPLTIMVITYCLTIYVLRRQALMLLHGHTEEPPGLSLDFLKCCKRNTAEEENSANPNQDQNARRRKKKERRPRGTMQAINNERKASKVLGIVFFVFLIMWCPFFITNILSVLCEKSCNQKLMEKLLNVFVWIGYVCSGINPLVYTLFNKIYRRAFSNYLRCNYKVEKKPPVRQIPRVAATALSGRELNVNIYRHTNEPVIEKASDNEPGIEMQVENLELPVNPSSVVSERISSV

[9] = target: Sodium-dependent serotonin transporter (Homo sapiens, UniProt P31645); test: Inhibition of human SERT
Chain of Sodium-dependent serotonin transporter (P31645 whole entry): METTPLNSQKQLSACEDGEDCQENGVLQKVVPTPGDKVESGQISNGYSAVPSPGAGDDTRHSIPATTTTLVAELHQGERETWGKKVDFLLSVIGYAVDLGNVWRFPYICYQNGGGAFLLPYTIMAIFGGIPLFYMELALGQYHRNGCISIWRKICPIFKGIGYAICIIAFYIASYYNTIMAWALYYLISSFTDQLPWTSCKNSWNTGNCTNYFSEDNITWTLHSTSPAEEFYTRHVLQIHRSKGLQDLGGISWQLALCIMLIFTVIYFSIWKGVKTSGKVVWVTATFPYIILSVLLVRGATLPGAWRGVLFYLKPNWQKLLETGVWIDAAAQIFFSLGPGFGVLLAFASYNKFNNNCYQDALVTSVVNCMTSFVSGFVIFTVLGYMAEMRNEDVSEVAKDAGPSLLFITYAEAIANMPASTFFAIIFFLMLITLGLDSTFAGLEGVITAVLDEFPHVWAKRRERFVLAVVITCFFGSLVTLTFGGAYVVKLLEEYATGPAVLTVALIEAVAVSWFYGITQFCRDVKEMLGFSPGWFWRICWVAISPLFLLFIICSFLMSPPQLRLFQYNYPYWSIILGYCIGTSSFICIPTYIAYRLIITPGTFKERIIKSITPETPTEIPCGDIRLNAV

[10] = target: T1, 5-hydroxytryptamine receptor 6; test: Displacement of [3H]LSD from human cloned 5HT6 receptor expressed in human HeLa cells; type: cell-based

T1 sequence (P50406 whole entry): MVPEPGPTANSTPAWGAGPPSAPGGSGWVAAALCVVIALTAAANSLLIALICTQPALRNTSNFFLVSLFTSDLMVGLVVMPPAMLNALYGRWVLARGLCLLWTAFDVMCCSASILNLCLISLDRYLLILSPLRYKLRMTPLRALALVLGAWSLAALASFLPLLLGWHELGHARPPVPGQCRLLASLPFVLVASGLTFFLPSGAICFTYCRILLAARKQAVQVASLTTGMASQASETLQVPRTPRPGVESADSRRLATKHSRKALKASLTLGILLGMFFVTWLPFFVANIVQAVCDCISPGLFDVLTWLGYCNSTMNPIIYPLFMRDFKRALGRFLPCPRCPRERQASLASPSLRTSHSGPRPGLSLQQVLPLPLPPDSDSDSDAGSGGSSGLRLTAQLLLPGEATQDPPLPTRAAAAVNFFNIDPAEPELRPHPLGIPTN

SMILES	Ki [1] [nM]	inhibition [2] [%]	Imax [3] [%]	IC50 [4] [nM]	IC50 [5]	IC50 [6] [nM]	IC50 [7] [nM]	IC50 [8] [nM]	IC50 [9] [nM]	Ki [10] [nM]
CN(c1ccc2c(c1)/C(=N/NC(=N)N)CC2)S(=O)(=O)c1c(Cl)nc2sccn12.Cl	4.1	> 80	102	54	> 1000 nM	> 1000	–	–	–	–
CC1Cc2ccc(NS(=O)(=O)c3c(Cl)nc4sccn34)cc2/C1=N/NC(=N)N.Cl (racemic)	1.6	> 80	157	58	> 1000 nM	> 1000	> 1000	> 1000	> 1000	–
N=C(N)N/N=C1\CCc2c(NS(=O)(=O)c3c(Cl)nc4sccn34)cccc21	–	2	–	–	–	–	–	–	–	–
Cl.N=C(N)N/N=C1\CCc2ccc(NS(=O)(=O)c3c(Cl)nc4sccn34)cc21	1.2	> 80	127	96	> 1 ×10⁴ nM	> 10000	> 1000	> 10000	> 10000	–
COc1ccc(S(=O)(=O)Nc2ccc3[nH]cc(/C(C)=N/NC(=N)N)c3c2)cc1	–	–	–	–	–	–	–	–	–	1
C/C(=N\NC(=N)N)c1cn(S(=O)(=O)c2c(Cl)nc3sccn23)c2ccccc12	–	–	–	–	–	–	–	–	–	≤ 8
Cl.N=C(N)N/N=C1\CCc2cc(NS(=O)(=O)c3c(Cl)nc4sccn34)ccc21	2.6	> 80	173	47	> 1000 nM	> 10000	–	–	–	–
CN1CCOc2ccc(S(=O)(=O)Nc3ccc4c(c3)/C(=N\NC3=NCCN3)CC4)cc21	70	> 80	–	–	–	–	–	–	–	–
